# Laboratory results from ChEMBL document CHEMBL4184148 (Bioorg Med Chem Lett, 2017).
# Calls of active or inactive are those of the source. The rule behind the calls is not given here.
# How the values were obtained:
# [1] = system: HCT-116; assay: Cytotoxicity against human HCT116 cells assessed as reduction in cell viability after 72 hrs by CellTiter-Glo assay; assay type: functional, cell-based; conditions: HCT-116, 72 h
# Outline: (§1)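 Cells were treated across a dose-response range for 72 h, and viability was read by CellTiter-Glo luminescence. Measurements were made in triplicate and reported with standard error.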
# [2] = system: HEK293; assay: Cytotoxicity against human HEK293 cells assessed as reduction in cell viability after 72 hrs by CellTiter-Glo assay; assay type: cell-based; conditions: HEK293, 72 h; outline: as §1
# [3] = molecular target: T1, Aurora kinase B (Homo sapiens, UniProt Q96GD4); assay: Inhibition of recombinant full length His-tagged human Aurora B expressed in baculovirus expression system by Z'LYTE assay
# T1 sequence (Q96GD4 whole entry): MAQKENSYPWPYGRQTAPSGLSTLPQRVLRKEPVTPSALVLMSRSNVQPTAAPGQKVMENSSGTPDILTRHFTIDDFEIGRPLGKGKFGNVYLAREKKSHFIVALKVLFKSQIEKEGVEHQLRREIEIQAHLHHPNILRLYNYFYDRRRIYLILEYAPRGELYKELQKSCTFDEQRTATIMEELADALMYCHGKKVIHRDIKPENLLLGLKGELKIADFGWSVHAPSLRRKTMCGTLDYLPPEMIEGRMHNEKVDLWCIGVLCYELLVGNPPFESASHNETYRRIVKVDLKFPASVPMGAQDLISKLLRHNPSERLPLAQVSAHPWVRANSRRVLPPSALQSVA
# Outline: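 Z'LYTE biochemical kinase assay run at the Km ATP concentration for each kinase. IC50 was determined and reported ± standard error.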
# [4] = system: HCT-116; assay: Induction of cell cycle arrest in human HCT116 cells assessed as accumulation of 4N DNA content at 500 nM after 48 hrs by propidium iodide staining-based flow cytometry; assay type: functional
# [5] = molecular target: T2, Aurora kinase C (Homo sapiens, UniProt Q9UQB9); assay: Inhibition of recombinant full length GST-tagged human Aurora C expressed in baculovirus expression system by Z'LYTE assay
# T2 sequence (Q9UQB9 whole entry): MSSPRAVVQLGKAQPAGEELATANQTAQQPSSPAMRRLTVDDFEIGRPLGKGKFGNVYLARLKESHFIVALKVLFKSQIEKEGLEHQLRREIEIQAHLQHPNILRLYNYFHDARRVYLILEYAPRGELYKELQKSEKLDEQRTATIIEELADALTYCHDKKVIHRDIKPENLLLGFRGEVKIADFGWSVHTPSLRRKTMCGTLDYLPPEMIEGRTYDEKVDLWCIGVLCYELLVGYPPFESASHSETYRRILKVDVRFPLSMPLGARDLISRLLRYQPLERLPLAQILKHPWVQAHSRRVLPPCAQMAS
# Outline: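 Biochemical IC50 from a Z'LYTE kinase assay, with ATP at the Km for each kinase. Values are reported with standard error.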
# [6] = molecular target: T1, Aurora kinase B; assay: Inhibition of Aurora B in human HCT116 cells assessed as reduction in histone H3 phosphorylation at S10 residues after 4 hrs by Western blot analysis; assay type: cell-based
# Outline: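 Cells were exposed to compound in dose-response for 4 h, then lysed for western blotting of histone H3 pS10. The cellular EC50 was derived from the dose-response curves. Three replicate experiments were run.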
# [7] = system: HeLa; assay: Cytotoxicity against human HeLa cells assessed as reduction in cell viability after 72 hrs by CellTiter-Glo assay; assay type: functional, cell-based; outline: as §1
# [8] = system: PC-3; assay: Cytotoxicity against human PC3 cells assessed as reduction in cell viability after 72 hrs by CellTiter-Glo assay; assay type: functional, cell-based; conditions: PC-3, 72 h; outline: as §1
compound,measurement,setting,value
CCOC(=O)c1[nH]cc2c1NC1=C(C(=O)CCC1)[C@H]2c1cccc(Oc2nc3ccccc3[nH]2)c1,IC50,[1],3.71 µM
same,IC50,[2],5.86 µM
same,IC50,[3],0.034 µM
same,Activity,[4],Active
same,IC50,[5],0.091 µM
same,EC50,[6],0.027 µM
same,IC50,[7],0.00611 µM
same,IC50,[8],> 10 µM
